From ChEMBL document CHEMBL2034946, “Synthesis and biological evaluation of cyclic sulfamide derivatives as 11β-hydroxysteroid dehydrogenase 1 inhibitors” (ACS Med Chem Lett, 2012)
pIC50: −log10 of the molar value. ≈ marks a conversion by molar mass, not a printed value. Values belong to the molecule of their own block, whether it stands above or below them.

Tests used:
[1] = target: 11-beta-hydroxysteroid dehydrogenase 1 (Homo sapiens, UniProt P28845); test: Inhibition of human 11beta-HSD1 expressed in CHO-K1 cells using cortisone as substrate after 3 hrs by HTRF assay; format: cell-based; conditions: for pIC50: read-out: IC50
How it was run: (§1)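 Cells overexpressing human or mouse 11β-HSD1 incubated with cortisone plus compound for 3 h; cortisol measured by HTRF. IC50 fitted from concentration-dependent inhibition curves; means ± SEM of triplicate experiments.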

[2] = target: 11-beta-hydroxysteroid dehydrogenase 1 (Mus musculus, UniProt P50172); test: Inhibition of mouse 11beta-HSD1 expressed in CHO-K1 cells using cortisone as substrate after 3 hrs by HTRF assay; format: cell-based; how it was run: as §1
[3] = test system: Mus musculus; test: Ex-vivo inhibition of 11betaHSD1 in C57BL/6 mouse fat at 20 mg/kg, po after 2 hrs by ELISA; format: functional; conditions: C57BL/6, 2 h
How it was run: (§2)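 Normal mice dosed orally (1, 5, 10 or 20 mpk); 11β-HSD1 activity in fat tissue measured ex vivo 2 h post-dose.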

[4] = Metabolic stability in human liver microsomes assessed as compound remaining after 30 mins; format: ADME, Microsome; conditions: read-out: Stability
How it was run: (§3)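 Human and rat liver microsomes incubated with compound for 30 min; stability reported as percent parent compound remaining.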

[5] = Metabolic stability in rat liver microsomes assessed as compound remaining after 30 mins; format: ADME, Microsome; conditions: read-out: Stability; how it was run: as §3
[6] = test system: Mus musculus; test: Ex-vivo inhibition of 11betaHSD1 in C57BL/6 mouse liver at 20 mg/kg, po after 2 hrs by ELISA; format: functional; conditions: C57BL/6, Liver
How it was run: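 Normal mice given 20 mpk orally; liver tissue taken 2 h after dosing and 11β-HSD1 activity measured ex vivo as % inhibition relative to vehicle.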

[7] = AUC in cynomolgus monkey at 10 mg/kg, po; format: ADME, organism-based, Macaca fascicularis; parameters: dose 10 mg/kg, route oral; conditions: plasma
[8] = test system: Mus musculus; test: Ex-vivo inhibition of 11betaHSD1 in po dosed C57BL/6 mouse fat after 2 hrs by ELISA; format: functional, organism-based; how it was run: as §2
[9] = test system: Cynomolgus monkey; test: Ex-vivo inhibition of 11beta-HSD1 in cynomolgus monkey shoulder fat at 10 mg/kg, po after 2 hrs by ELISA; format: functional; conditions: Macaca fascicularis
How it was run: (§4)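 Cynomolgus monkeys dosed orally at 10 mpk; 11β-HSD1 activity measured ex vivo in shoulder, inguinal and abdominal cavity fat at 2 h. Means, n = 2 monkeys per group, versus vehicle.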

[10] = test system: Cynomolgus monkey; test: Ex-vivo inhibition of 11beta-HSD1 in cynomolgus monkey inguinal fat at 10 mg/kg, po after 2 hrs by ELISA; format: functional; conditions: Macaca fascicularis; how it was run: as §4
[11] = target: Cytochrome P450 3A4 (Homo sapiens, UniProt P08684); test: Inhibition of CYP3A4 incubated for 20 mins prior to substrate addition measured after 20 mins by fluorimetric assay; format: ADME
[12] = AUC in Sprague-Dawley rat at 10 mg/kg, po; format: ADME, organism-based; parameters: dose 10 mg/kg, route oral; conditions: plasma
[13] = target: Cytochrome P450 2D6 (Homo sapiens, UniProt P10635); test: Inhibition of CYP2D6 incubated for 20 mins prior to substrate addition measured after 20 mins by fluorimetric assay; format: ADME
[14] = Cmax in cynomolgus monkey at 10 mg/kg, po; format: ADME, organism-based, Macaca fascicularis; parameters: dose 10 mg/kg, route oral; conditions: in vivo
[15] = test system: Mus musculus; test: Ex-vivo inhibition of 11betaHSD1 in C57BL/6 mouse fat at 1 mg/kg, po after 2 hrs by ELISA; format: functional; conditions: C57BL/6, 2 h; how it was run: as §2
[16] = Oral bioavailability in Sprague-Dawley rat at 10 mg/kg; format: ADME, organism-based; conditions: in vivo
[17] = Metabolic stability in plasma at 10 uM after 30 mins; format: ADME, cell-free; conditions: read-out: Stability
How it was run: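 Compound incubated in plasma for 30 min; stability given as percent remaining.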

[18] = test system: Mus musculus; test: Ex-vivo inhibition of 11betaHSD1 in C57BL/6 mouse fat at 10 mg/kg, po after 2 hrs by ELISA; format: functional; conditions: C57BL/6, 2 h; how it was run: as §2
[19] = Aqueous solubility of the compound; format: physicochemical; conditions: buffer
[20] = test system: Mus musculus; test: Ex-vivo inhibition of 11betaHSD1 in C57BL/6 mouse fat at 5 mg/kg, po after 2 hrs by ELISA; format: functional; conditions: C57BL/6, 2 h; how it was run: as §2
[21] = target: Cytochrome P450 2C9 (Homo sapiens, UniProt P11712); test: Inhibition of CYP2C9; format: ADME
[22] = Clearance in Sprague-Dawley rat at 10 mg/kg, po; format: ADME, organism-based; parameters: dose 10 mg/kg, route oral; conditions: in vivo
[23] = target: Cytochrome P450 2C19 (Homo sapiens, UniProt P33261); test: Inhibition of CYP2C19 incubated for 20 mins prior to substrate addition measured after 20 mins by fluorimetric assay; format: ADME
[24] = target: T1, Cytochrome P450 1A2 (Homo sapiens, UniProt P05177); test: Inhibition of CYP1A2 incubated for 20 mins prior to substrate addition measured after 20 mins by fluorimetric assay; format: ADME
T1 sequence (P05177 whole entry): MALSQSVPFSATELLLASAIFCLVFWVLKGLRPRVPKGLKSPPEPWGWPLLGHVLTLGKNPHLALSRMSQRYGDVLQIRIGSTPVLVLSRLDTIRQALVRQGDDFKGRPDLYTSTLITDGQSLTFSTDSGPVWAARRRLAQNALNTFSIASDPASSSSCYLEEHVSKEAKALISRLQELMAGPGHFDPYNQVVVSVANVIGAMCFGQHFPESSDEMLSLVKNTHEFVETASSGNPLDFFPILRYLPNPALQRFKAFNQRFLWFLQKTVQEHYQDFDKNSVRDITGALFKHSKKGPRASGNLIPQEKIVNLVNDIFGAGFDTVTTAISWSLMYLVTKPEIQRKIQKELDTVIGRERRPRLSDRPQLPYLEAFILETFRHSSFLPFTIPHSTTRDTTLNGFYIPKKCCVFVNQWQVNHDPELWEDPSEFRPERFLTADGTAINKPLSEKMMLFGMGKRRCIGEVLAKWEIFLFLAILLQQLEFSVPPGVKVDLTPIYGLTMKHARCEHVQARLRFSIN

[25] = target: T2, 11-beta-hydroxysteroid dehydrogenase type 2 (Homo sapiens) (UniProt P80365); test: Inhibition of human 11beta-HSD2 expressed in HEK293 cells using […] as substrate at 10 uM after 24 hrs by HTRF assay; format: cell-based
T2 sequence (whole entry): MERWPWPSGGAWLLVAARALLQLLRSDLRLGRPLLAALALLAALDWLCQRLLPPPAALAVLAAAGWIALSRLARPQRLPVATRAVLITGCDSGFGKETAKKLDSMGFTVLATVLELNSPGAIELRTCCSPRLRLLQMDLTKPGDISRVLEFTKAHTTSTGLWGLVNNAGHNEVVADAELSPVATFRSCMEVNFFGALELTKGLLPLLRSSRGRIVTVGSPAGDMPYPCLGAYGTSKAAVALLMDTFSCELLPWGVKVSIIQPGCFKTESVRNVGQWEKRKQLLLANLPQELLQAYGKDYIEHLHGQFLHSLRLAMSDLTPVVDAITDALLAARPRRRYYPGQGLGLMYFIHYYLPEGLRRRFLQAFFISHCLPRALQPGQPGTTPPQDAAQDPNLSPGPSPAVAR

[26] = test system: Cynomolgus monkey; test: Ex-vivo inhibition of 11beta-HSD1 in cynomolgus monkey abdominal fat at 10 mg/kg, po after 2 hrs by ELISA; format: functional; conditions: Macaca fascicularis, Abdomen; how it was run: as §4
[27] = Cmax in Sprague-Dawley rat at 10 mg/kg, po; format: ADME, organism-based; parameters: dose 10 mg/kg, route oral; conditions: in vivo
[28] = Terminal elimination half life in cynomolgus monkey at 10 mg/kg, po; format: ADME, organism-based, Macaca fascicularis; parameters: dose 10 mg/kg, route oral; conditions: in vivo, read-out: beta t1/2 (converted)
[29] = Terminal elimination half life in Sprague-Dawley rat at 10 mg/kg, po; format: ADME, organism-based; parameters: dose 10 mg/kg, route oral; conditions: in vivo, read-out: beta t1/2 (converted)

11-beta-hydroxysteroid dehydrogenase 1 (Mus musculus, UniProt P50172), sequence (P50172 whole entry): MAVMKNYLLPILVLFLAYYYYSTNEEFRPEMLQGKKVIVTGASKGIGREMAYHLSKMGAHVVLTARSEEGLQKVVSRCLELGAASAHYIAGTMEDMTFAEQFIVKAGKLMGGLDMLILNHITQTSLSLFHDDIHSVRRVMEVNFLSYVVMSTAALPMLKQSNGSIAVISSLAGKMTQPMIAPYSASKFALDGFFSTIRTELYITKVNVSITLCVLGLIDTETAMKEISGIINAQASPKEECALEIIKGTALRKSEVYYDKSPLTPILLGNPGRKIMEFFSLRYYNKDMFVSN
11-beta-hydroxysteroid dehydrogenase 1 (Homo sapiens, UniProt P28845), sequence (P28845 whole entry): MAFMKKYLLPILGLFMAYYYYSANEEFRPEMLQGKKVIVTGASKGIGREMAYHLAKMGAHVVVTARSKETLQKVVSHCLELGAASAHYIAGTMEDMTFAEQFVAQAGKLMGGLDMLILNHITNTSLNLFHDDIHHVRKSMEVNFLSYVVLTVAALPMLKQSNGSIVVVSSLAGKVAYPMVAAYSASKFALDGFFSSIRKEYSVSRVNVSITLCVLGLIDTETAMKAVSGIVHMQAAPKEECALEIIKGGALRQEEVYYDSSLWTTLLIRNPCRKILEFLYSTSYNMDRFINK
Cytochrome P450 2C9, sequence (P11712 whole entry): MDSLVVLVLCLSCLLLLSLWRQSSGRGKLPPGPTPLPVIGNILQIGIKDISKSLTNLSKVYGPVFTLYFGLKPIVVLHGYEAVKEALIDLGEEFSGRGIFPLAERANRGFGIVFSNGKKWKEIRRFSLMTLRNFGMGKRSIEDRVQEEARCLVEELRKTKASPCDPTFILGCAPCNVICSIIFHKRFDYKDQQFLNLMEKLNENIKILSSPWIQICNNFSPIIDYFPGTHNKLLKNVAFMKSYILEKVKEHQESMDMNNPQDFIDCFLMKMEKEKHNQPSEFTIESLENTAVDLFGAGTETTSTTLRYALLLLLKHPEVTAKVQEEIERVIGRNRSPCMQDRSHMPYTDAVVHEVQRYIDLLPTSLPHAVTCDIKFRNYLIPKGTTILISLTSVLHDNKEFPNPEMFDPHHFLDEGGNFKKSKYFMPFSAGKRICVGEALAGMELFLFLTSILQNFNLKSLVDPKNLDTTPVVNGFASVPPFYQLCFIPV
Cytochrome P450 2C19, sequence (P33261 whole entry): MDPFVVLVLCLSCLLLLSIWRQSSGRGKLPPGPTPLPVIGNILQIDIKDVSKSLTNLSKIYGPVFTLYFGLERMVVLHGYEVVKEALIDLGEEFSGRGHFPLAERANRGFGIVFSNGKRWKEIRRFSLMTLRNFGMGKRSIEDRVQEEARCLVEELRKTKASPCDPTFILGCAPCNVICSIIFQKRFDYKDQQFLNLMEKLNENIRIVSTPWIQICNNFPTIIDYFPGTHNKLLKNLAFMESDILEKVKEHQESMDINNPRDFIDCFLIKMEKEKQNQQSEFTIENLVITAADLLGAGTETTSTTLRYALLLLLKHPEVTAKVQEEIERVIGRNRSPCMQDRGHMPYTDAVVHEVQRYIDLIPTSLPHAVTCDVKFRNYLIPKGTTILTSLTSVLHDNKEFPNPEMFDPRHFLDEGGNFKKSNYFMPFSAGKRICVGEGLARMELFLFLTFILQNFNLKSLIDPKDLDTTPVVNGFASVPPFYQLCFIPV
Cytochrome P450 3A4, sequence (P08684 whole entry): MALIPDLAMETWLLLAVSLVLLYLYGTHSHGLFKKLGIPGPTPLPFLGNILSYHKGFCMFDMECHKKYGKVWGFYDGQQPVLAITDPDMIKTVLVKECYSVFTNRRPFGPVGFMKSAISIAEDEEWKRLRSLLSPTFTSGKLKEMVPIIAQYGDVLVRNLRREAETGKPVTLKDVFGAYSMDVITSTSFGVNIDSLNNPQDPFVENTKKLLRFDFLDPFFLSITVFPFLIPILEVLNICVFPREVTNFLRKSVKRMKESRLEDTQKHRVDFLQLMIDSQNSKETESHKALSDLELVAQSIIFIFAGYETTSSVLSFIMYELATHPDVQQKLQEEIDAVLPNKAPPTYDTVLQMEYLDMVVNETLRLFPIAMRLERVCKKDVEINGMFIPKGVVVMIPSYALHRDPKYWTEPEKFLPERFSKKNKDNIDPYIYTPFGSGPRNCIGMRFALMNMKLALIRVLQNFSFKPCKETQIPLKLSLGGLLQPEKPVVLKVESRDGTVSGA
Cytochrome P450 2D6, sequence (P10635 whole entry): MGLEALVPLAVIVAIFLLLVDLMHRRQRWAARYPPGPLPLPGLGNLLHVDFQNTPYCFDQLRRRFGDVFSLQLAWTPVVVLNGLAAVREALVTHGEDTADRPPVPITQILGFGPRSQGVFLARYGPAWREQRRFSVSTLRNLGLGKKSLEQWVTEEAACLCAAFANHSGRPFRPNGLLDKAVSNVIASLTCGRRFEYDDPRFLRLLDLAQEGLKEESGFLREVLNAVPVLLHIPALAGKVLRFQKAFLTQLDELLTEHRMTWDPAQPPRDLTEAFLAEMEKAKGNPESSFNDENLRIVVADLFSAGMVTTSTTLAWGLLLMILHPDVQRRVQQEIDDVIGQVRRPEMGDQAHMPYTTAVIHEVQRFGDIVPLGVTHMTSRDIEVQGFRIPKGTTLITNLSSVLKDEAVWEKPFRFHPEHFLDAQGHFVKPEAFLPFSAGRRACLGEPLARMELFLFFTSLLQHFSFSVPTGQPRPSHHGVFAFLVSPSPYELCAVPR

pIC50 [1]: 7.77
pIC50 [2]: 6.68
Structure (SMILES): NC(=O)[C@]12CC3CC(C1)[C@@H](NC(=O)CN1CCCN(c4ccccc4)S1(=O)=O)C(C3)C2

Structure (SMILES): NC(=O)[C@]12CC3CC(C1)[C@@H](NC(=O)CN1CCN(c4c(Cl)cc(Cl)cc4Cl)S1(=O)=O)C(C3)C2
pIC50 [1]: 6.73
pIC50 [2]: 6.39

Structure (SMILES): NC(=O)[C@]12CC3CC(C1)[C@@H](NC(=O)CN1CC4(CC4)CN(c4c(Cl)cc(Cl)cc4Cl)S1(=O)=O)C(C3)C2
pIC50 [1]: 8.30
inhibition in vivo at 20 mg/kg [3]: 39.6%
pIC50 [2]: 7.64

Structure (SMILES): NC(=O)[C@]12CC3CC(C1)[C@@H](NC(=O)CN1CCCN(c4ccccc4F)S1(=O)=O)C(C3)C2
pIC50 [1]: 7.85
pIC50 [2]: 6.77

pIC50 [1]: 3.45
pIC50 [2]: 4.81
Structure (SMILES): NC(=O)[C@]12CC3CC(C1)[C@@H](NC(=O)CN1CCCN(c4ccc(F)cc4)S1(=O)=O)C(C3)C2

pIC50 [1]: 9.00
remaining at 0.5 h [4]: 40%
remaining at 0.5 h [5]: 26%
pIC50 [2]: 9.00
Structure (SMILES): NC(=O)[C@]12CC3CC(C1)[C@@H](NC(=O)CN1CCCCN(c4c(Cl)cc(Cl)cc4Cl)S1(=O)=O)C(C3)C2
inhibition in vivo at 20 mg/kg [3]: 59.9%
inhibition in vivo at 20 mg/kg [6]: 51.4%

Structure (SMILES): C=C1CN(CC(=O)N[C@H]2C3CC4CC2C[C@](C(N)=O)(C4)C3)S(=O)(=O)N(c2c(Cl)cc(Cl)cc2Cl)C1
pIC50 [1]: 7.85
inhibition in vivo at 20 mg/kg [3]: 82.1%
pIC50 [2]: 8.10

pIC50 [1]: 5.78
Structure (SMILES): O=C(CN1CCCN(CCc2ccccc2)S1(=O)=O)NC1C2CC3CC(C2)CC1C3 (stereo not given)

Structure (SMILES): CC1CN(CC(=O)N[C@H]2C3CC4CC2C[C@](C(N)=O)(C4)C3)S(=O)(=O)N(c2c(Cl)cc(Cl)cc2Cl)C1 (mixture of isomers)
pIC50 [1]: 9.00
remaining at 0.5 h [4]: 93%
inhibition in vivo at 20 mg/kg [3]: 95.9%
AUC [7]: 35600 ng·h/mL
inhibition [8]: Dose-dependent effect
inhibition in vivo at 10 mg/kg [9]: 87%
inhibition in vivo at 10 mg/kg [10]: 83%
remaining at 0.5 h [5]: 78%
INH [11]: > 100 µM
AUC [12]: 15700 ng·h/mL
INH [13]: > 100 µM
Cmax [14]: 6400 ng/mL
inhibition in vivo at 1 mg/kg [15]: 76.6%
bioavailability [16]: 68.8%
remaining at 0.5 h, 10 µM [17]: 100%
inhibition in vivo at 10 mg/kg [18]: 90.7%
solubility [19]: 361 µM (≈ 204 µg/mL)
inhibition in vivo at 5 mg/kg [20]: 90.4%
INH [21]: > 100 µM
pIC50 [2]: 8.70
CL/F [22]: 11.7 mL/min/kg
INH [23]: > 100 µM
INH [24]: > 100 µM
inhibition [25]: 20%
inhibition in vivo at 10 mg/kg [26]: 81%
Cmax [27]: 3100 ng/mL
half-life [28]: 3.4 h
half-life [29]: 3.8 h

Structure (SMILES): CC1(C)CN(CC(=O)N[C@H]2C3CC4CC2C[C@](C(N)=O)(C4)C3)S(=O)(=O)N(c2c(Cl)cc(Cl)cc2Cl)C1
pIC50 [1]: 8.30
inhibition in vivo at 20 mg/kg [3]: 29.9%
pIC50 [2]: 7.59

pIC50 [1]: 9.00
remaining at 0.5 h [4]: 94%
remaining at 0.5 h [5]: 70%
pIC50 [2]: 7.15
Structure (SMILES): CC1CCN(c2c(Cl)cc(Cl)cc2Cl)S(=O)(=O)N1CC(=O)N[C@H]1C2CC3CC1C[C@](C(N)=O)(C3)C2 (mixture of isomers)
inhibition in vivo at 20 mg/kg [3]: 74.5%

Structure (SMILES): NC(=O)[C@]12CC3CC(C1)[C@@H](NC(=O)CN1CCCN(c4c(F)cc(F)cc4F)S1(=O)=O)C(C3)C2
pIC50 [1]: 7.70
pIC50 [2]: 6.80

Structure (SMILES): O=C(O)CN1CCCN(c2ccccc2)S1(=O)=O
IC50 ([1]; cho-k1): Not Active

pIC50 [1]: 7.30
pIC50 [2]: 6.85
Structure (SMILES): NC(=O)[C@]12CC3CC(C1)[C@@H](NC(=O)CN1CCCN(c4cccc(F)c4)S1(=O)=O)C(C3)C2

pIC50 [1]: 5.47
Structure (SMILES): O=C(CN1CCCN(c2ccccc2)S1(=O)=O)NC12CC3CC(CC(C3)C1)C2

pIC50 [1]: 9.00
remaining at 0.5 h [4]: 21%
remaining at 0.5 h [5]: 7%
pIC50 [2]: 8.70
Structure (SMILES): CN(CC(=O)N[C@H]1C2CC3CC1C[C@](C(N)=O)(C3)C2)S(=O)(=O)N(C)c1c(Cl)cc(Cl)cc1Cl
inhibition in vivo at 20 mg/kg [3]: 33.3%
inhibition in vivo at 20 mg/kg [6]: 57.8%

pIC50 [1]: 9.00
remaining at 0.5 h [4]: 61%
remaining at 0.5 h [5]: 57%
pIC50 [2]: 8.40
Structure (SMILES): NC(=O)[C@]12CC3CC(C1)[C@@H](NC(=O)CN1CCCN(c4c(Cl)cc(Cl)cc4Cl)S1(=O)=O)C(C3)C2
inhibition in vivo at 20 mg/kg [3]: 92.1%
inhibition in vivo at 20 mg/kg [6]: 83.7%
